{
  "source": "ChEMBL document CHEMBL4831496",
  "about": "“Noncovalent EGFR T790M/L858R inhibitors based on diphenylpyrimidine scaffold: Design, synthesis, and bioactivity evaluation for the treatment of NSCLC” (Eur J Med Chem, 2021)",
  "key": {"NCI-H1975 [1]": {"tested_on": "NCI-H1975", "test": "Induction of apoptosis in human NCI-H1975 cells assessed as necrotic cells at 0.5 uM incubated for 48 hrs by AnnexinV/FITC and propidium iodide staining based flow cytometry analysis (reference value: 2.99%)", "format": "functional"}, "NCI-H23": {"tested_on": "NCI-H23", "test": "Antiproliferative activity against human NCI-H23 cells harboring KRAS mutant assessed as reduction in cell viability incubated for 72 hrs by CCK8 assay", "format": "functional, cell-based", "settings": "NCI-H23, 72 h", "procedure,_shortened": "(§1)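 Cells kept as monolayers at 37 °C, 5% CO2, seeded 3000-4000/well for 12 h, then exposed to compounds for 72 h. CCK-8 added for 1-2 h at 37 °C, absorbance read at 450 nm. Each dose run in triplicate, experiment repeated at least three times. IC50 taken from dose-response curves.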"}, "NCI-H1975 [2]": {"tested_on": "NCI-H1975", "test": "Antiproliferative activity against human NCI-H1975 cells harboring EGFR L858R/T790M mutant assessed as reduction in cell viability incubated for 72 hrs by CCK8 assay", "format": "functional, cell-based", "settings": "NCI-H1975, 72 h", "procedure,_shortened": "as §1"}, "NCI-H1975 [3]": {"tested_on": "NCI-H1975", "test": "Induction of morphological changes in human NCI-H1975 cells assessed as chromatin shrinkage and gathering to nuclear membrane at 0.5 to 2 uM incubated for 48 hrs by DAPI staining based fluorescence microscopic analysis", "format": "functional, cell-based", "settings": "dose 0.5-2 µM", "procedure,_shortened": "(§2)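 H1975 cells seeded at about 2 × 10⁵/well for 12 h, then treated. Cells fixed in 10% formaldehyde for 10 min, stained with DAPI for 10 min at room temperature and examined by fluorescence microscopy. Cell shape was also viewed under natural light.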"}, "NCI-H1975 [4]": {"tested_on": "NCI-H1975", "test": "Induction of apoptosis in human NCI-H1975 cells assessed as viable cells at 0.5 uM incubated for 48 hrs by AnnexinV/FITC and propidium iodide staining based flow cytometry analysis (reference value: 94.9%)", "format": "functional", "settings": "read-out: Activity"}, "NCI-H1975 [5]": {"tested_on": "NCI-H1975", "test": "Induction of morphological changes in human NCI-H1975 cells assessed as nuclear fragmentation at 0.5 to 2 uM incubated for 48 hrs under natural light by DAPI staining based fluorescence microscopic analysis", "format": "functional, cell-based", "settings": "dose 0.5-2 µM", "procedure,_shortened": "as §2"}, "NCI-H1975 [6]": {"tested_on": "NCI-H1975", "test": "Induction of morphological changes in human NCI-H1975 cells assessed as increase in fusiform and sickle cell type abnormal cells at 0.5 to 2 uM incubated for 48 hrs by DAPI staining based fluorescence microscopic analysis", "format": "functional", "settings": "dose 0.5-2 µM", "procedure,_shortened": "as §2"}, "NCI-H1975 [7]": {"tested_on": "NCI-H1975", "test": "Induction of apoptosis in human NCI-H1975 cells assessed as viable cells at 2 uM incubated for 48 hrs by AnnexinV/FITC and propidium iodide staining based flow cytometry analysis (reference value: 94.9%)", "format": "functional", "settings": "read-out: Activity"}, "[8]": {"target": "Epidermal growth factor receptor (Homo sapiens, UniProt P00533)", "sequence (P00533 whole entry)": "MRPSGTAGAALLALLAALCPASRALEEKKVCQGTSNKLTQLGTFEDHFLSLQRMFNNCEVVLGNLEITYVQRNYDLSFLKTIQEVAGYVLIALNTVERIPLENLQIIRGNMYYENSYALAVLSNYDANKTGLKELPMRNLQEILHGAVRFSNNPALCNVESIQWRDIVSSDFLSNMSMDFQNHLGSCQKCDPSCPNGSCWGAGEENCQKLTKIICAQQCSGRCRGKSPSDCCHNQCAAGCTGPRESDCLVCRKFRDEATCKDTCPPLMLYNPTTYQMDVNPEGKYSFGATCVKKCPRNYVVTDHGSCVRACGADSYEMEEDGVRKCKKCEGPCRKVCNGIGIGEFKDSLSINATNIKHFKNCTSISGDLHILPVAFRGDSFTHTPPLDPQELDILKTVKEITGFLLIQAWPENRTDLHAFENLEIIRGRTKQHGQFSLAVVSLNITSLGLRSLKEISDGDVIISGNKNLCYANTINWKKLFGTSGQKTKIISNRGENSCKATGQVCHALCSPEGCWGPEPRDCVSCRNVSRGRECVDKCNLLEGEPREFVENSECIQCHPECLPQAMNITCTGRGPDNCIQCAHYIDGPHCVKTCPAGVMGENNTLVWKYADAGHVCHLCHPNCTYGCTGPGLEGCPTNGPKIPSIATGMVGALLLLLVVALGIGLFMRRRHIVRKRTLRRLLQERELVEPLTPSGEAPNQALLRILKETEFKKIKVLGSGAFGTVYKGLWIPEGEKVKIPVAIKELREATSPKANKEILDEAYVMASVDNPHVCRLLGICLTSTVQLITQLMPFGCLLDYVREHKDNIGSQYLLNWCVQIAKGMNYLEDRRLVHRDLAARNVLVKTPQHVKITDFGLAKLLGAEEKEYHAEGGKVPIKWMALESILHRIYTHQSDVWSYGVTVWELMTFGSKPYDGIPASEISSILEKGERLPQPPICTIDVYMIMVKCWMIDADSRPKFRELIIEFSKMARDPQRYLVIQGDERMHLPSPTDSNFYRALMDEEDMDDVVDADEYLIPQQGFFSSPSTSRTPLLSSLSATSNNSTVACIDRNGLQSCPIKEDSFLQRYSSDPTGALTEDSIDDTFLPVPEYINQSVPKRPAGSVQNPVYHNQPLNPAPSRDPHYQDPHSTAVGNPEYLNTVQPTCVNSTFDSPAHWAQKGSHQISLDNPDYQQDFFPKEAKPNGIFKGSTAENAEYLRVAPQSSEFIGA", "test": "Inhibition of wild type EGFR (unknown origin) measured after 60 mins by ADP-Glo kinase based luminescence assay"}, "NCI-H1975 [9]": {"tested_on": "NCI-H1975", "test": "Induction of cell cycle arrest in human NCI-H1975 cells assessed as accumulation of cells at G0/G1 phase at 0.125 uM incubated for 48 hrs by propidium iodide staining based flow cytometry analysis (reference value: 58.05%)", "format": "functional"}, "Homo sapiens": {"species": "Homo sapiens", "test": "Selectivity index, ratio of IC50 for wild type EGFR (unknown origin) to IC50 for EGFR L858R/T790M double mutant (unknown origin)"}, "[10]": {"test": "MRT (0 to infinity) in Sprague-Dawley rat at 25 mg/kg, iv by LC-MS/MS analysis", "format": "ADME, organism-based", "settings": "in vivo", "procedure,_shortened": "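Male Sprague-Dawley rats (200 ± 20 g), acclimatised 1 week at 25 ± 2 °C, 50-60% RH; six rats given 25 mg/kg by tail vein. Retro-orbital blood into heparin at 10, 20, 40 min and 1, 2, 3, 4, 6, 8, 12, 24 h. Plasma ethyl acetate-extracted and quantified by LC-MS/MS, transition m/z 485.3/452.3.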"}, "NCI-H1975 [11]": {"tested_on": "NCI-H1975", "test": "Induction of apoptosis in human NCI-H1975 cells assessed as late apoptotic cells at 0.125 uM incubated for 48 hrs by AnnexinV/FITC and propidium iodide staining based flow cytometry analysis (reference value: 0.73%)", "format": "functional"}},
  "note": "The source made the active and inactive calls. No cut-off for these calls is given here.",
  "data": [
    {"smiles": "O=C(NO)c1ccccc1Nc1nc(Nc2ccc(OCCN3CCOCC3)cc2)ncc1Cl", "values": [
      {"measurement": "Activity", "setting": "NCI-H1975 [1]", "result": 0.07, "unit": "%"},
      {"measurement": "IC50", "setting": "NCI-H23", "result": 625, "unit": "nM"},
      {"measurement": "IC50", "setting": "NCI-H1975 [2]", "result": 97.8, "unit": "nM"},
      {"measurement": "Activity", "setting": "NCI-H1975 [3]", "result": "Active"},
      {"measurement": "viability at 0.5 µM", "setting": "NCI-H1975 [4]", "result": 83.8, "unit": "%"},
      {"measurement": "Activity", "setting": "NCI-H1975 [5]", "result": "Active"},
      {"measurement": "Activity", "setting": "NCI-H1975 [6]", "result": "Active"},
      {"measurement": "viability at 2 µM", "setting": "NCI-H1975 [7]", "result": 8.63, "unit": "%"},
      {"measurement": "IC50", "setting": "[8]", "result": 47.7, "unit": "nM"},
      {"measurement": "Activity", "setting": "NCI-H1975 [9]", "result": 20.25, "unit": "%"},
      {"measurement": "Ratio IC50", "setting": "Homo sapiens", "result": 43.4},
      {"measurement": "MRT inf", "setting": "[10]", "result": 13.1, "unit": "h"},
      {"measurement": "Activity", "setting": "NCI-H1975 [11]", "result": 0.31, "unit": "%"}
    ]}
  ]
}
